Our source for the Activity values is ChEMBL document CHEMBL1667749, “Design & synthesis of N'-[substituted] pyridine-4-carbohydrazides as potential anticonvulsant agents” (Eur J Med Chem, 2011).

The source made the active and inactive calls. No cut-off for these calls is given here.

Data set [1] concerns Mus musculus. Description: Anticonvulsant activity in albino CF-1 mouse assessed as protection against maximal electroshock-induced seizures at 300 mg/kg, ip after 0.5 hrs. It counts as functional, organism-based. On the set-up: dose 300 mg/kg. In outline:
(§1)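 Male CF-1 mice (18–25 g), i.p. in 0.5% methyl cellulose at 30, 100 and 300 mg/kg; MES: 60 Hz, 50 mA, 0.2 s through tetracaine-primed corneal electrodes; protection = abolished hind limb tonic extension. Value given as minimum dose active in half or more of mice.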
A general note: In the maximal electroshock model the usual endpoint is tonic extension of the hind limbs.

Data set [2] has as its system Mus musculus. The data set is described as follows: Anticonvulsant activity in albino CF-1 mouse assessed as protection against maximal electroshock-induced seizures at 300 mg/kg, ip after 2 hrs. It counts as functional, organism-based. More on the design: dose 300 mg/kg. In outline: as §1
Data set [3] relates to Mus musculus. The data set is described as follows: Anticonvulsant activity in albino CF-1 mouse assessed as protection against maximal electroshock-induced seizures at 300 mg/kg, ip after 4 hrs. Type of data set: functional, organism-based. On the set-up: dose 300 mg/kg. The essentials: as §1
Data set [4] relates to Mus musculus. The data set is described as follows: Anticonvulsant activity in albino CF-1 mouse assessed as protection against subcutaneous metrazol-induced seizures at 300 mg/kg, ip after 4 hrs. Type of data set: functional, organism-based. On the set-up: dose 300 mg/kg. The essentials: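 Male CF-1 mice, i.p. at 30, 100, 300 mg/kg in 0.5% methyl cellulose; metrazol dose convulsing 97% of animals injected s.c. in midline neck fold, mice isolated and watched 30 min; protected if no 3–5 s clonic spasm episode of limbs, jaws or vibrissae.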

Data set [5] concerns Mus musculus. The data set is described as follows: Anticonvulsant activity in ip dosed albino CF-1 mouse assessed as dose required to protect against subcutaneous metrazol-induced seizures after 0.5 hrs. It counts as functional. The essentials: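 Male albino CF-1 mice (18-25 g) received i.p. compound suspended in 0.5% methyl cellulose at 30, 100 and 300 mg/kg. Metrazol at a dose convulsing 97% of animals was given s.c. in the midline neck fold, and mice were observed 30 min in isolation. A clonic spasm of about 3-5 s was the end point. The value is the minimum dose protecting half or more of the mice.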

Data set [6] concerns Mus musculus. The data set is described as follows: Neurotoxicity in albino CF-1 mouse assessed as motor impairment at 300 mg/kg, ip after 0.5 hrs by rotarod test. It counts as toxicity, organism-based. On the set-up: dose 300 mg/kg, route intraperitoneal. The following applies: in vivo. In outline: (§2)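 Minimal motor impairment in male CF-1 mice by rotorod after i.p. dosing; toxic if animal falls off rotating rod 3 times within 1 min. Screen doses 30, 100, 300 mg/kg; quantitative TD50 (95% confidence interval) determined at time of peak effect.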
On the technique in general: Falling from the rotarod earlier than controls is read as motor impairment.

Data set [7] concerns Mus musculus. Description: Neurotoxicity in albino CF-1 mouse assessed as motor impairment at 300 mg/kg, ip after 4 hrs by rotarod test. The following applies: in vivo. More on the design: dose 300 mg/kg, route intraperitoneal. Type of data set: toxicity, organism-based. The essentials:
as §2

Consider `CCCC(CCC)C(=O)[O-].[Na+]` [VALPROATE SODIUM], for which the outcome in data set [1], in data set [2], in data set [3] and in data set [4] was inactive. The Activity in data set [5] is 300 mg/kg; in data set [6] it was “Non-toxic”; in data set [7] it was “Non-toxic”.
